Laboratory results: ChEMBL document CHEMBL1914377, “Preliminary finding on a new calcium channel entry blocker chemotype: 5,6-diamino-4-hydroxy-2-mercaptopyrimidine derivatives” (J Med Chem, 2011)

How the values were obtained:
[1] = Cardiovascular activity in guinea pig spontaneously beating right atrium assessed as negative chronotropic activity by measuring decrease of atrial rate at 10^-4 M relative to control; format: functional; conditions: Cavia porcellus, Cardiac atrium
[2] = Cardiovascular activity in guinea pig left atrium assessed as negative inotropic activity by measuring decrease of 1 Hz-induced tension at 10^-5 M relative to control; format: functional; conditions: Cavia porcellus, Cardiac atrium
Aorta [3] = assay: Vasorelaxant activity in guinea pig K+-depolarized guinea pig aortic strip assessed as inhibition of calcium-induced contraction at 10^-4 M relative to control; format: functional; conditions: Cavia porcellus
[4] = Cardiovascular activity in guinea pig left atrium assessed as negative inotropic activity by measuring decrease of 1 Hz-induced tension; format: functional, tissue-based; conditions: Cavia porcellus, Cardiac atrium
Method in brief: (§1)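 Log concentration–response curves fitted by probit analysis (Litchfield and Wilcoxon), n = 4–7. They were not calculated when the maximum effect was below 50%.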

TT = assay: Inhibition of T-type calcium channel expressed in human TT cells using Ba2+ as charge carrier at 10 uM by patch clamp electrophysiological assay relative to control; format: cell-based
Method in brief: (§2)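 Whole-cell patch clamp with Ba2+ currents. L-type current was recorded in transfected CHO cells and T-type current in TT cells, whose only voltage-gated Ca2+ currents are T-type. The read-out was percent decrease in peak current, comparing the mean of five consecutive steady-state sweeps in control and in drug. Results are mean ± SEM, n = 5–7 cells per group.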

[5] = Vasorelaxant activity in guinea pig K+-depolarized guinea pig longitudinal smooth muscle assessed as inhibition of calcium-induced contraction; format: functional, Cavia porcellus
[6] = Cardiovascular activity in guinea pig spontaneously beating right atrium assessed as negative chronotropic activity by measuring decrease of atrial rate at 5 x 10^-5 M relative to control; format: functional; conditions: Cavia porcellus, Cardiac atrium
CHO = assay: Inhibition of L-type alpha9beta3alpha2/gamma4 calcium channel expressed in CHO cells using Ba2+ as charge carrier at 10 uM by patch clamp electrophysiological assay relative to control; format: cell-based; method in brief: as §2
[7] = Vasorelaxant activity in guinea pig K+-depolarized guinea pig longitudinal smooth muscle assessed as inhibition of calcium-induced contraction at 5 x 10^-5 M relative to control; format: functional; conditions: Cavia porcellus
Method in brief: (§3)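 Guinea-pig longitudinal smooth muscle depolarized with K+ (80 mM). Percent inhibition of calcium-induced contraction was measured at single concentrations of 10^-4 M, 5 × 10^-5 M or 10^-5 M. Results are mean ± SEM.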

[8] = Cardiovascular activity in guinea pig left atrium assessed as negative inotropic activity by measuring decrease of 1 Hz-induced tension at 10^-4 M relative to control; format: functional; conditions: Cavia porcellus, Cardiac atrium
Aorta [9] = assay: Vasorelaxant activity in guinea pig K+-depolarized guinea pig aortic strip assessed as inhibition of calcium-induced contraction; format: functional, tissue-based; conditions: Cavia porcellus; method in brief: as §1
Aorta [10] = assay: Vasorelaxant activity in guinea pig K+-depolarized guinea pig aortic strip assessed as inhibition of calcium-induced contraction at 5 x 10^-5 M relative to control; format: functional; conditions: Cavia porcellus
[11] = Vasorelaxant activity in guinea pig K+-depolarized guinea pig longitudinal smooth muscle assessed as inhibition of calcium-induced contraction at 10^-4 M relative to control; format: functional; conditions: Cavia porcellus; method in brief: as §3
[12] = Cardiovascular activity in guinea pig spontaneously beating right atrium assessed as negative chronotropic activity by measuring decrease of atrial rate; format: functional; conditions: Cavia porcellus, Cardiac atrium; method in brief: as §1
[13] = Cardiovascular activity in guinea pig left atrium assessed as negative inotropic activity by measuring decrease of 1 Hz-induced tension in presence of adenosine A1 receptor antagonist DPCPX; format: functional, tissue-based; conditions: Cavia porcellus, Cardiac atrium
Method in brief: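 Negative inotropic concentration–response determined in the presence of the A1 antagonist DPCPX at 1 μM.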

[14] = Cardiovascular activity in guinea pig left atrium assessed as negative inotropic activity by measuring decrease of 1 Hz-induced tension at 5 x 10^-5 M relative to control; format: functional; conditions: Cavia porcellus, Cardiac atrium
[15] = Vasorelaxant activity in guinea pig K+-depolarized guinea pig longitudinal smooth muscle assessed as inhibition of calcium-induced contraction at 10^-5 M relative to control; format: functional; conditions: Cavia porcellus; method in brief: as §3
[16] = Cardiovascular activity in guinea pig left atrium assessed as negative inotropic activity by measuring decrease of 1 Hz-induced tension at 5 x 10^-6 M relative to control; format: functional; conditions: Cavia porcellus, Cardiac atrium
[17] = Cardiovascular activity in guinea pig spontaneously beating right atrium assessed as negative chronotropic activity by measuring decrease of atrial rate at 10^-5 M relative to control; format: functional; conditions: Cavia porcellus, Cardiac atrium

| IC50 [5] [nM] | Structure (SMILES) | inhibition at 100 µM [1] [%] | inhibition at 10 µM [2] [%] | inhibition at 100 µM (Aorta [3]) [%] | EC50 [4] [nM] | inhibition (TT) [%] | inhibition (CHO) [%] | inhibition at 100 µM [8] [%] | also measured |
| --- | --- | --- | --- | --- | --- | --- | --- | --- | --- |
| – | CCOc1nc(SCCOC)nc(NC(C)=O)c1N(CCOC)CCOC | 3 | 80 | 10 | 620 | – | – | – | – |
| 3390 | CCCSc1nc(N)c(N(CCC)CCC)c(=O)n1CC | – | 56 | 28 | 600 | 35.3 | 54 | – | inhibition at 50 µM [6]: 22%; inhibition [7]: 93% |
| 13900 | CCCSc1nc(N)c(N(CCC)CCC)c(=O)[nH]1 | – | – | 54 | 1960 | – | – | 87 | IC50 (Aorta [9]): 14900 nM; inhibition at 50 µM [6]: 39%; inhibition [7]: 87% |
| – | CCOc1nc(SCc2ccccc2)nc(N)c1N(Cc1ccccc1)Cc1ccccc1 | 33 | – | – | 1490 | – | – | 62 | inhibition at 50 µM (Aorta [10]): 2% |
| 23800 | CCn1c(SCCOC)nc(NC(C)=O)c(N(CCOC)CCOC)c1=O | 2 | – | 2 | 770 | 12.3 | 37 | 81 | inhibition [11]: 91% |
| – | COCCSc1nc(NC(C)=O)c(N(CCOC)CCOC)c(=O)[nH]1 | – | – | 2 | 960 | – | – | 90 | inhibition at 50 µM [6]: 6% |
| – | CCOc1nc(SCc2ccccc2)nc(NC(C)=O)c1N(Cc1ccccc1)Cc1ccccc1 | 44 | 64 | – | 270 | – | – | – | inhibition at 50 µM (Aorta [10]): 20% |
| – | Nc1nc(SCc2ccccc2)[nH]c(=O)c1N(Cc1ccccc1)Cc1ccccc1 | 80 | – | – | 3160 | – | – | 60 | EC30 [12]: 8630 nM; inhibition at 50 µM (Aorta [10]): 2% |
| 2910 | CCn1c(SCc2ccccc2)nc(N)c(N(Cc2ccccc2)Cc2ccccc2)c1=O | 63 | – | 7 | 450 | 11.9 | 60.7 | 56 | EC50 [13]: 500 nM; inhibition [11]: 94%; EC30 [12]: 18100 nM |
| 4860 | CCCSc1nc(NC(C)=O)c(N(CCC)CCC)c(=O)n1CC | – | – | – | 530 | 22.3 | 56 | – | inhibition at 50 µM [14]: 60%; inhibition at 50 µM [6]: 13%; inhibition at 50 µM (Aorta [10]): 13%; inhibition [15]: 72% |
| 10700 | CCCSc1nc(N)c(N(CCC)CCC)c(OCC)n1 | 27 | 68 | 16 | 150 | – | – | – | inhibition [11]: 83% |
| 1480 | CCn1c(SCc2ccccc2)nc(NC(C)=O)c(N(Cc2ccccc2)Cc2ccccc2)c1=O | – | – | 25 | 290 | 15.2 | 58 | – | inhibition at 50 µM [14]: 66%; EC30 [12]: 14100 nM; inhibition at 50 µM [6]: 72%; inhibition [15]: 90% |
| – | CC(=O)Nc1nc(SCc2ccccc2)[nH]c(=O)c1N(Cc1ccccc1)Cc1ccccc1 | 95 | – | 31 | 1410 | – | – | 90 | EC30 [12]: 6790 nM |
| – | CCCSc1nc(NC(C)=O)c(N(CCC)CCC)c(=O)[nH]1 | – | – | 30 | 280 | – | – | – | inhibition at 5 µM [16]: 62%; inhibition at 10 µM [17]: 7% |
| 21500 | CCn1c(SCCOC)nc(N)c(N(CCOC)CCOC)c1=O | 11 | 76 | 33 | 230 | 24.7 | 52 | – | inhibition [11]: 60% |
| – | COCCSc1nc(N)c(N(CCOC)CCOC)c(=O)[nH]1 | – | 93 | 10 | 340 | – | – | – | inhibition at 10 µM [17]: 13% |
| – | CCOc1nc(SCCOC)nc(N)c1N(CCOC)CCOC | 45 | – | 22 | 310 | – | – | – | inhibition at 50 µM [14]: 79% |
| – | CCCSc1nc(NC(C)=O)c(N(CCC)CCC)c(OCC)n1 | – | – | 23 | 1000 | – | – | – | inhibition at 50 µM [14]: 71%; inhibition at 10 µM [17]: 2% |
